Laboratory results reported in ChEMBL document CHEMBL1143519, “2-Piperazinecarboxamides as potent and selective melanocortin subtype-4 receptor agonists” (Bioorg Med Chem Lett, 2005).

How the values were obtained:
Melanocortin receptor 5 [1] = molecular target: T1, Melanocortin receptor 5 (Homo sapiens, UniProt P33032); assay: Concentration of compound at 50% maximum cAMP accumulation mediated by human melanocortin 5 receptor; format: functional
Rattus norvegicus = species on record: Rattus norvegicus; assay: Covalent binding to rat microsomal proteins after 30 min of incubation with [3H]-compound in the presence of NADPH (n=3); format: functional
How it was run: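 Tritium-labelled compound was incubated for 30 min with rat liver microsomes plus NADPH. Radioactivity bound covalently to microsomal protein was expressed as pmol equivalents per mg protein. Values are mean ± standard deviation of n = 3.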

Melanocortin receptor 3 [2] = molecular target: T2, Melanocortin receptor 3 (Homo sapiens, UniProt P41968); conditions: at 10 µM
Melanocortin receptor 4 [3] = molecular target: T3, Melanocortin receptor 4 (Homo sapiens, UniProt P32245); conditions: at 10 µM
Melanocortin receptor 4 [4] = molecular target: T3, Melanocortin receptor 4; assay: Inhibitory concentration to displace [125I]NDP-alpha-MSH from human melanocortin 4 receptor expressed in CHO cells; Control 19 nM; format: cell-based
[5] = molecular target: Melanocortin receptor (M3 and M4) (Homo sapiens) (UniProt P32245+P41968); assay: Selectivity for human melanocortin 3 receptor over melanocortin 4 receptor expressed in CHO cells; control 1 nM; format: cell-based
Melanocortin receptor 4 [6] = molecular target: T3, Melanocortin receptor 4; assay: Concentration of compound at 50% maximum cAMP accumulation mediated by human melanocortin 4 receptor; format: functional
Melanocortin receptor 5 [7] = molecular target: T1, Melanocortin receptor 5; conditions: at 10 µM
[8] = Selectivity for human melanocortin 3 receptor over melanocortin 5 receptor expressed in CHO cells; control 6 nM; format: cell-based
Melanocortin receptor 3 [9] = molecular target: T2, Melanocortin receptor 3; assay: Concentration of compound at 50% maximum cAMP accumulation mediated by human melanocortin 3 receptor; format: functional

T3 sequence (P32245 whole entry): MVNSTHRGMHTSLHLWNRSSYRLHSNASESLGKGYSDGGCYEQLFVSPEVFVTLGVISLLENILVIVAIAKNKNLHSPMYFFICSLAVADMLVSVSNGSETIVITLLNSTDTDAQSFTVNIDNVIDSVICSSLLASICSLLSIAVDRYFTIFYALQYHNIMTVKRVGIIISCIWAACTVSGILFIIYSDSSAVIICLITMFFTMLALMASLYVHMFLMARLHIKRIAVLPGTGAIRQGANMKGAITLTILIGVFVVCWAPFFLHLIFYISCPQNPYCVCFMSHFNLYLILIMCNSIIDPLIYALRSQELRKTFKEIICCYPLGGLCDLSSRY
T2 sequence (P41968 whole entry): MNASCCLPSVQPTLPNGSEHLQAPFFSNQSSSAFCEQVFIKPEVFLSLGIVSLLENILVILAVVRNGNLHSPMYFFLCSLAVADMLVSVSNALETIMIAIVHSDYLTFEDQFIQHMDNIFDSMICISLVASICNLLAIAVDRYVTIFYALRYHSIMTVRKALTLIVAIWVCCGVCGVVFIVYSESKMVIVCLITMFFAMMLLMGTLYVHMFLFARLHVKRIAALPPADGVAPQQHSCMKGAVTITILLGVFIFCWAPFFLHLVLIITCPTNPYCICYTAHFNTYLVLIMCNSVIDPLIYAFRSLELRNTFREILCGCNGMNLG
T1 sequence (P33032 whole entry): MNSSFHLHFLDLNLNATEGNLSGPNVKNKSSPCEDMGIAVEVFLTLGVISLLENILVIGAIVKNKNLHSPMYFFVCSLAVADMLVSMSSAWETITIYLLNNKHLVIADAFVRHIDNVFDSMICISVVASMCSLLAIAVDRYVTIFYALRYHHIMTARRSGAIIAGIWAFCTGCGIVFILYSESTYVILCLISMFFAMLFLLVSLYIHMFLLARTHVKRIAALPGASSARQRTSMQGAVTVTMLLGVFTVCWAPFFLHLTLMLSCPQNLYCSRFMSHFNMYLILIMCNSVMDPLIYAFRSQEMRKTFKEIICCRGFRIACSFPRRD

EC50 (Melanocortin receptor 5 [1])	Activity (Rattus norvegicus)	Accumulation (Melanocortin receptor 3 [2])	Accumulation (Melanocortin receptor 4 [3])	IC50 (Melanocortin receptor 4 [4])	Selectivity [5]	EC50 (Melanocortin receptor 4 [6])	Accumulation (Melanocortin receptor 5 [7])	EC50 (Melanocortin receptor 3 [9])	SMILES	Selectivity [8]
760 nM	103	9%	102%	8 nM	119	5 nM	44%	–	CC(C)(C)NC(=O)C1(C2CCCCC2)CCN(C(=O)[C@@H](Cc2ccc(F)cc2)NC(=O)[C@@H]2CN[C@@H](C3CC3)CN2)CC1	59
1000 nM	–	5%	77%	29 nM	48	91 nM	54%	–	CC(C)(C)NC(=O)C1(C2CCCCC2)CCN(C(=O)[C@@H](Cc2ccc(F)cc2)NC(=O)[C@@H]2CN[C@H](C(C)(C)C)CN2)CC1	26
300 nM	–	10%	95%	5 nM	99	7 nM	62%	–	CC(C)(C)NC(=O)C1(C2CCCCC2)CCN(C(=O)[C@@H](Cc2ccc(F)cc2)NC(=O)[C@@H]2CN[C@@H](C3(C)CC3)CN2)CC1	40
880 nM	50	6%	79%	6 nM	86	8 nM	42%	–	C[C@H]1CN[C@H](C(=O)N[C@H](Cc2ccc(F)cc2)C(=O)N2CCC(C(=O)NC(C)(C)C)(C3CCCCC3)CC2)CN1	87
340 nM	107	8%	82%	4 nM	140	3 nM	49%	–	CC(C)[C@H]1CN[C@H](C(=O)N[C@H](Cc2ccc(F)cc2)C(=O)N2CCC(C(=O)NC(C)(C)C)(C3CCCCC3)CC2)CN1	116
920 nM	–	5%	69%	24 nM	49	93 nM	56%	–	CC(C)(C)NC(=O)C1(C2CCCCC2)CCN(C(=O)[C@@H](Cc2ccc(F)cc2)NC(=O)[C@@H]2CN[C@H](C3(C)CC3)CN2)CC1	23
–	216	4%	92%	11 nM	81	18 nM	10%	–	CC(C)C1CNC[C@@H](C(=O)N[C@H](Cc2ccc(F)cc2)C(=O)N2CCC(C(=O)NC(C)(C)C)(C3CCCCC3)CC2)N1 (some centres undefined)	105
450 nM	–	29%	85%	3 nM	116	2 nM	56%	150 nM	CC[C@H]1CN[C@H](C(=O)N[C@H](Cc2ccc(F)cc2)C(=O)N2CCC(C(=O)NC(C)(C)C)(C3CCCCC3)CC2)CN1C	192
1900 nM	–	6%	53%	17 nM	42	41 nM	36%	–	CC(C)(C)NC(=O)C1(C2CCCCC2)CCN(C(=O)[C@@H](Cc2ccc(F)cc2)NC(=O)[C@@H]2CNC3(CC3)CN2)CC1	61
1400 nM	–	4%	67%	25 nM	42	36 nM	33%	–	CC(C)(C)NC(=O)C1(C2CCCCC2)CCN(C(=O)[C@@H](Cc2ccc(F)cc2)NC(=O)[C@@H]2CN[C@H](C3CC3)CN2)CC1.CC(F)(F)C(=O)O	65
360 nM	–	11%	99%	5 nM	116	7 nM	46%	–	CC(C)(C)NC(=O)C1(C2CCCCC2)CCN(C(=O)[C@@H](Cc2ccc(F)cc2)NC(=O)[C@@H]2CN[C@@H](C(C)(C)C)CN2)CC1	39
1400 nM	–	6%	77%	20 nM	61	42 nM	41%	–	CC(C)[C@@H]1CN[C@H](C(=O)N[C@H](Cc2ccc(F)cc2)C(=O)N2CCC(C(=O)NC(C)(C)C)(C3CCCCC3)CC2)CN1	49
–	–	6%	69%	40 nM	59	150 nM	45%	–	CC[C@@H]1CN[C@H](C(=O)N[C@H](Cc2ccc(F)cc2)C(=O)N2CCC(C(=O)NC(C)(C)C)(C3CCCCC3)CC2)CN1	75
2400 nM	–	8%	58%	46 nM	36	330 nM	36%	–	CC[C@@H]1CN[C@H](C(=O)N[C@H](Cc2ccc(F)cc2)C(=O)N2CCC(C(=O)NC(C)(C)C)(C3CCCCC3)CC2)CN1C	49
–	2150	–	–	–	–	–	–	–	CC(C)N(C(=O)C1(C2CCCCC2)CCN(C(=O)[C@@H](Cc2ccc(F)cc2)NC(=O)[C@@H]2CN(C)CCN2)CC1)C(C)C	–
710 nM	–	9%	89%	3 nM	152	5 nM	43%	–	CC[C@H]1CN[C@H](C(=O)N[C@H](Cc2ccc(F)cc2)C(=O)N2CCC(C(=O)NC(C)(C)C)(C3CCCCC3)CC2)CN1	126
